{"source": "ChEMBL document CHEMBL4261600", "about": "(Eur J Med Chem, 2018)", "key": {"[1]": {"experiment": "Antiproliferative activity against CHO cells after 72 hrs by Celltiter-Glo assay", "assay_type": "cell-based, Cricetulus griseus", "details": "chinese hamster", "method_in_brief": "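Cells seeded at 3000/well in 96-well plates, exposed to serially diluted compound for 72 h at 37 °C, 5% CO2. Viability read by CellTiter-Glo luminescence and normalized to DMSO control. GI50 derived from curve fit, mean of three independent measurements. Culture media: DMEM/10% FBS for adherent lines; IMDM for MV4-11 and MEC-1/2; RPMI 1640 for suspension lines and CHL.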"}, "[2]": {"experiment": "Cmax in Sprague-Dawley rat at 3 mg/kg, iv by LC-MS/MS analysis", "assay_type": "ADME, organism-based", "parameters": "dose 3 mg/kg, route intravenous", "details": "in vivo"}, "[3]": {"experiment": "MRT (0 to infinity) in mouse at 3 mg/kg, iv by LC-MS/MS analysis", "assay_type": "ADME, organism-based", "details": "in vivo"}, "[4]": {"molecular_target": "AP2-associated protein kinase 1 (Homo sapiens) (UniProt Q2M2I8)", "experiment": "Binding affinity to human wild-type AAK1 (G25 to L333 residues) expressed in bacterial expression system assessed as remaining unbound target protein level at 1000 nM by Kinomescan method relative to control", "method_in_brief": "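KINOMEscan competitive binding profile at 1 μM inhibitor. Remaining target binding reported as percent of DMSO control.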"}, "[5]": {"test_system": "Tyrosine-protein kinase ABL1 (Homo sapiens), P00519 [Q252H]", "experiment": "Binding affinity to human phosphorylated ABL1 Q252H mutant expressed in mammalian expression system assessed as remaining unbound target protein level at 1000 nM by Kinomescan method relative to control", "method_in_brief": "(§1)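 Single-point competition binding screen across a panel of 468 kinases and mutants, with the inhibitor at 1 μM. Binding is read out as percent of a DMSO control, and targets below 1 percent control were classed as strong binders.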"}, "[6]": {"test_system": "Serine/threonine-protein kinase B-raf (Homo sapiens), P15056 [V600E]", "sequence (P15056 whole entry V600E, the tested form may be a part)": "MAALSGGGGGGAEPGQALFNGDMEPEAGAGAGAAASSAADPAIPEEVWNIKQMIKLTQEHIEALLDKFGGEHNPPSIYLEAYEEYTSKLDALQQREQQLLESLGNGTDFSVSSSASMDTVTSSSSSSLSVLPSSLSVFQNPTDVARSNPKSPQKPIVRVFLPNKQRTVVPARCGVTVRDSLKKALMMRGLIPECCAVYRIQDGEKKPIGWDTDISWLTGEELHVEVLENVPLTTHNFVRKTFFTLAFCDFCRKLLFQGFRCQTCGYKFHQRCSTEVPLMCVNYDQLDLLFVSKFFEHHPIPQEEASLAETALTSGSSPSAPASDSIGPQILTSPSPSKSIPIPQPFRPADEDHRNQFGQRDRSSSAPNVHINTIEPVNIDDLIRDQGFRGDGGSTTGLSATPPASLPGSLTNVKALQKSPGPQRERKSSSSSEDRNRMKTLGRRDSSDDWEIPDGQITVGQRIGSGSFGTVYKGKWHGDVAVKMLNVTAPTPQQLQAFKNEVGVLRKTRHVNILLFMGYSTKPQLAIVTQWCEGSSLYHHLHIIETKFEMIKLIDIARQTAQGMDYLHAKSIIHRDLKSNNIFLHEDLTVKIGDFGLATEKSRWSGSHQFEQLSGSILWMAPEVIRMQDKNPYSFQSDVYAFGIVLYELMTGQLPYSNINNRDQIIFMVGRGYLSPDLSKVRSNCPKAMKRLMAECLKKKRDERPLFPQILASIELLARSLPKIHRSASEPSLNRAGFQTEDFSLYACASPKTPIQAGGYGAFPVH", "experiment": "Binding affinity to human partial length BRAF V600E mutant (S429 to E741 residues) expressed in mammalian expression system assessed as remaining unbound target protein level at 1000 nM by Kinomescan method relative to control", "method_in_brief": "(§2)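 KINOMEscan competition-binding profiling across the panel of 468 kinases and mutants, with inhibitor tested at 1 μM. Binding is expressed as percent of control, with DMSO as the reference control.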"}, "[7]": {"molecular_target": "Cyclin-dependent kinase 11B (Homo sapiens, UniProt P21127)", "experiment": "Binding affinity to wild-type human partial length CDK11 (M1 to N360 residues) expressed in bacterial expression system assessed as […] at 1000 nM after 1 hr by Kinomescan method relative to control"}, "[8]": {"test_system": "Epidermal growth factor receptor (Homo sapiens), P00533 [L861Q]", "experiment": "Binding affinity to human partial length EGFR L861Q mutant (R669 to V1011 residues) expressed in bacterial expression system assessed as remaining unbound target protein level at 1000 nM by Kinomescan method relative to control", "method_in_brief": "as §2"}, "[9]": {"molecular_target": "Fibroblast growth factor receptor 3 (Homo sapiens) (UniProt P22607)", "experiment": "Binding affinity to wild-type human partial length FGFR3 (R442 to S771 residues) expressed in bacterial expression system assessed as remaining unbound target protein level at 1000 nM by Kinomescan method relative to control"}, "[10]": {"molecular_target": "Homeodomain-interacting protein kinase 4 (Homo sapiens) (UniProt Q8NE63)", "experiment": "Binding affinity to wild-type human partial length HIPK4 (M1 to V384 residues) expressed in bacterial expression system assessed as remaining unbound target protein level at 1000 nM by Kinomescan method relative to control", "method_in_brief": "(§3)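 KINOMEscan binding panel of 468 kinases/mutants. Inhibitor was tested at a single concentration of 1 μM. Binding is reported as percent of control, defined relative to a DMSO control.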"}, "[11]": {"molecular_target": "Tyrosine-protein kinase JAK1 (Homo sapiens) (UniProt P23458)", "experiment": "Binding affinity to wild-type human partial length JAK1 JH1 catalytic domain (V856 to K1154 residues) expressed in bacterial expression system assessed as remaining unbound target protein level at 1000 nM by Kinomescan method relative to control", "method_in_brief": "as §3"}, "[12]": {"test_system": "Mast/stem cell growth factor receptor Kit (Homo sapiens), P10721 [V559D,T670I]", "experiment": "Binding affinity to human partial length KIT V559D/T670I double mutant (Y545 to D952 residues) expressed in bacterial expression system assessed as remaining unbound target protein level at 1000 nM by Kinomescan method relative to control", "method_in_brief": "as §2"}, "[13]": {"molecular_target": "Serine/threonine-protein kinase MRCK beta (Homo sapiens) (UniProt Q9Y5S2)", "sequence (Q9Y5S2 whole entry, the tested form may be a part)": "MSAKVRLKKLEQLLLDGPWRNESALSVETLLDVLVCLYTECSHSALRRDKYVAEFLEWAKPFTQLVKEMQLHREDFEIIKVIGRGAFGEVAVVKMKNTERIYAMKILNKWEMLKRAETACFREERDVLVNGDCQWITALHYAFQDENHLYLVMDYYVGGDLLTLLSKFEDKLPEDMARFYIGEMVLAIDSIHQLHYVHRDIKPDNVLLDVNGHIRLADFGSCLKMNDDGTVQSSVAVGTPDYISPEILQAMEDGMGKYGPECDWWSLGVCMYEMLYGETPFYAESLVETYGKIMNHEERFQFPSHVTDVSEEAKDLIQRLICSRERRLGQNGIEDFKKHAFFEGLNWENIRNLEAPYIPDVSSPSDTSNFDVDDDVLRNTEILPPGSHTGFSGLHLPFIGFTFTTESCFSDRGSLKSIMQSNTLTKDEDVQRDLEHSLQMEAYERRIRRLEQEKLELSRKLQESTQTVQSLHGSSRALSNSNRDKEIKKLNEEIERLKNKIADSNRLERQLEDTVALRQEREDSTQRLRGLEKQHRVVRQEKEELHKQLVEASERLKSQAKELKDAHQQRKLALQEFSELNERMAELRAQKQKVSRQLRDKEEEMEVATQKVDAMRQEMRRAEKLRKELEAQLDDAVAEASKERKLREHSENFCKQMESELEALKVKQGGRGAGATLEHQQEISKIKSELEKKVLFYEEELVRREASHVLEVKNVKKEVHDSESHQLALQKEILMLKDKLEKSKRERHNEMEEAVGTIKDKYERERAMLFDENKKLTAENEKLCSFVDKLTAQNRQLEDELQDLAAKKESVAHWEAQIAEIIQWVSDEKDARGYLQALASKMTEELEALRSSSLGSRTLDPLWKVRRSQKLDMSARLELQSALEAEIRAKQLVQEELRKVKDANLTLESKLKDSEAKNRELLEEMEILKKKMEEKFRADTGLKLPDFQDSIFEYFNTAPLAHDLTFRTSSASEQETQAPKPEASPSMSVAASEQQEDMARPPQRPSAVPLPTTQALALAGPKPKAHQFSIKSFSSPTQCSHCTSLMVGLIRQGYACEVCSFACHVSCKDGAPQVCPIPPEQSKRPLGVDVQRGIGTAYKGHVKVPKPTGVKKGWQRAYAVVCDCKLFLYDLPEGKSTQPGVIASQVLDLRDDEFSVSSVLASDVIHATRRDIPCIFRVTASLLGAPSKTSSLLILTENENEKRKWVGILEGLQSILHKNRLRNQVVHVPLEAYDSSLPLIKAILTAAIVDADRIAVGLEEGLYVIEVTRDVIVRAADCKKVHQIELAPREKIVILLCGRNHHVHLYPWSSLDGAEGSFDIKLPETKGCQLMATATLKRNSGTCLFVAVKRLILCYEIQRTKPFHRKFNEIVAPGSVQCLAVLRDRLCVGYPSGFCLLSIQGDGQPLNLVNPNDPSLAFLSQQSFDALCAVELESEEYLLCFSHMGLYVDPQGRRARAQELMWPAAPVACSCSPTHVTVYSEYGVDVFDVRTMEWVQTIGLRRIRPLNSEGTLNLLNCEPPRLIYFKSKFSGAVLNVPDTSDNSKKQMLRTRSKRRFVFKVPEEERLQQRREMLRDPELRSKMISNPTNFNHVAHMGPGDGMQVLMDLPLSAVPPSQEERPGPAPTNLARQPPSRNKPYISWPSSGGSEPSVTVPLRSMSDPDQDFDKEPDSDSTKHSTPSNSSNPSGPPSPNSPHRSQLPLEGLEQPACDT", "experiment": "Binding affinity to wild-type human partial length MRCKB (L56 to S417 residues) expressed in bacterial expression system assessed as remaining unbound target protein level at 1000 nM by Kinomescan method relative to control"}, "[14]": {"molecular_target": "Serine/threonine-protein kinase Nek7 (Homo sapiens) (UniProt Q8TDX7)", "experiment": "Binding affinity to wild-type human full length NEK7 (M1 to S302 residues) expressed in bacterial expression system assessed as remaining unbound target protein level at 1000 nM by Kinomescan method relative to control", "method_in_brief": "as §1"}, "[15]": {"molecular_target": "Serine/threonine-protein kinase PAK 4 (Homo sapiens) (UniProt O96013)", "experiment": "Binding affinity to wild-type human partial length PAK4 (Q144 to R438 residues) expressed in bacterial expression system assessed as remaining unbound target protein level at 1000 nM by Kinomescan method relative to control", "method_in_brief": "as §3"}, "[16]": {"molecular_target": "Serine/threonine-protein kinase pim-2 (Homo sapiens) (UniProt Q9P1W9)", "experiment": "Binding affinity to wild-type human partial length PIM2 (M1 to E291 residues) expressed in bacterial expression system assessed as remaining unbound target protein level at 1000 nM by Kinomescan method relative to control"}, "[17]": {"molecular_target": "Dual serine/threonine and tyrosine protein kinase (Homo sapiens) (UniProt Q6XUX3)", "sequence (Q6XUX3 whole entry, the tested form may be a part)": "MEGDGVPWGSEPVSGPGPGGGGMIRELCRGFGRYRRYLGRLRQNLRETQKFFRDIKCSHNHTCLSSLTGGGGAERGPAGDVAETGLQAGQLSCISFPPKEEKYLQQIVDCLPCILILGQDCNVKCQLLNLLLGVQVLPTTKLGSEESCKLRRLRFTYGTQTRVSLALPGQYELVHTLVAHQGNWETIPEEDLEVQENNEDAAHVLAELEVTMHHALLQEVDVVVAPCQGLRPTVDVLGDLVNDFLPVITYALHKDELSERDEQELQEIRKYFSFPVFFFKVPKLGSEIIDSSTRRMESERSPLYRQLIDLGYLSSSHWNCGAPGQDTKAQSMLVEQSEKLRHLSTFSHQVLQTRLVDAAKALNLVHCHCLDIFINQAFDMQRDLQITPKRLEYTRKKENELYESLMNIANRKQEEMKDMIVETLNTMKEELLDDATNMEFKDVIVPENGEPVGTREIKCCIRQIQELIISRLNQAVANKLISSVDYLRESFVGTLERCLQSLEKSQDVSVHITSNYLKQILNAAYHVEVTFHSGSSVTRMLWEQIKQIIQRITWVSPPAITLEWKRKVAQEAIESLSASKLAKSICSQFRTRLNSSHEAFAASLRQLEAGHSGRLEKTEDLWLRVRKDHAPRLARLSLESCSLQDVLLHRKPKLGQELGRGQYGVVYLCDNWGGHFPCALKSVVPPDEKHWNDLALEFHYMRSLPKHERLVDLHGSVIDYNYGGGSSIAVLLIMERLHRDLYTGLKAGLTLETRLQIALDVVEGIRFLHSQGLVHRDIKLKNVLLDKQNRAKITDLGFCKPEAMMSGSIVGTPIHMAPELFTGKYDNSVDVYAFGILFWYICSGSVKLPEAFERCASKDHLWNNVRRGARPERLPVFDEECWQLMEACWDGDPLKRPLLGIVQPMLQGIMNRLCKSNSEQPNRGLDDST", "experiment": "Binding affinity to wild-type human full length RIPK5 (M1 to T929 residues) expressed in mammalian expression system assessed as remaining unbound target protein level at 1000 nM by Kinomescan method relative to control", "method_in_brief": "(§4)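 KINOMEscan competition binding profile across a panel of 468 kinases and mutants, with the inhibitor tested at a single concentration of 1 μM. Binding is reported as percent of control, meaning signal relative to a DMSO control.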"}, "[18]": {"molecular_target": "Serine/threonine-protein kinase TAO3 (Homo sapiens) (UniProt Q9H2K8)", "sequence (Q9H2K8 whole entry, the tested form may be a part)": "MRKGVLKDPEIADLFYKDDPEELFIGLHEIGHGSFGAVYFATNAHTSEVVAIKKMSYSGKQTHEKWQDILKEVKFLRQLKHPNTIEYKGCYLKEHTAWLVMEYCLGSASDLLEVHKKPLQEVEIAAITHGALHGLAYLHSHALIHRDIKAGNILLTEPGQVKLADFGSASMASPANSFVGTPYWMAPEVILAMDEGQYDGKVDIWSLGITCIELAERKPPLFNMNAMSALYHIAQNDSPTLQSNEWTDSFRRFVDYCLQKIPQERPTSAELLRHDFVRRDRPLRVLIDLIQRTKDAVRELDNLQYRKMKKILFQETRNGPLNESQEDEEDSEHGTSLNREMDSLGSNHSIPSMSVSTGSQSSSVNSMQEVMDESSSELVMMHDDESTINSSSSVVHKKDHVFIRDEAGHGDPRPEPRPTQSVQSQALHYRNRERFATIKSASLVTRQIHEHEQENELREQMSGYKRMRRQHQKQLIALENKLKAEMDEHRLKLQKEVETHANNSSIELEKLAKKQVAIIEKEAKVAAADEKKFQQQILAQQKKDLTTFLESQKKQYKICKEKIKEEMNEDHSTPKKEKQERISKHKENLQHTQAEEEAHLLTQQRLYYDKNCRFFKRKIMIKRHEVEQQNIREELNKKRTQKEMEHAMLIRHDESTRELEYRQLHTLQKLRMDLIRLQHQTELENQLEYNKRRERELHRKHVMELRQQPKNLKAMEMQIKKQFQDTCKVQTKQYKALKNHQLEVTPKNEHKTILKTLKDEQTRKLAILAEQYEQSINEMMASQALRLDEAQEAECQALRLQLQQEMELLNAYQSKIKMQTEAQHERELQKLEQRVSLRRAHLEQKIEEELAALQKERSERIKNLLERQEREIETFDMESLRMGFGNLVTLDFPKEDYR", "experiment": "Binding affinity to wild-type human partial length TAOK3 (M1 to T316 residues) expressed in mammalian expression system assessed as remaining unbound target protein level at 1000 nM by Kinomescan method relative to control"}, "[19]": {"molecular_target": "Non-receptor tyrosine-protein kinase TNK1 (Homo sapiens) (UniProt Q13470)", "sequence (Q13470 whole entry, the tested form may be a part)": "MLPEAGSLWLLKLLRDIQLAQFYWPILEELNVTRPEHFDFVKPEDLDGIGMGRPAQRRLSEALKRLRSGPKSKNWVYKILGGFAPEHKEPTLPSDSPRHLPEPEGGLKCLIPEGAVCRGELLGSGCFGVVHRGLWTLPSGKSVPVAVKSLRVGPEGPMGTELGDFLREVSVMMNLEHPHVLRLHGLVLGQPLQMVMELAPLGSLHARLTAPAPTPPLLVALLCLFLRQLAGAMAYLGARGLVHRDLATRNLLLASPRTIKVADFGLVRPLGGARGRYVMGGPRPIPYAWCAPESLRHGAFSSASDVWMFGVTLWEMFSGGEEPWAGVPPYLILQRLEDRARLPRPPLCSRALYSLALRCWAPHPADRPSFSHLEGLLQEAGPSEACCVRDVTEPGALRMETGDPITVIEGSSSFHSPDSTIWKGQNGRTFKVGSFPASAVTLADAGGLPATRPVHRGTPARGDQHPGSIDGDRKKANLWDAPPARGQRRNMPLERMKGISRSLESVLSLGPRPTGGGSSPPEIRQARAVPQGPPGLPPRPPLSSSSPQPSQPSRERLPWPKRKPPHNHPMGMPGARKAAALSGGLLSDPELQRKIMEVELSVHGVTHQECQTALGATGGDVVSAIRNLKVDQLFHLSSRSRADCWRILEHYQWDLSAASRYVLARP", "experiment": "Binding affinity to wild-type human full length TNK1 (M1 to P661 residues) expressed in bacterial expression system assessed as remaining unbound target protein level at 1000 nM by Kinomescan method relative to control", "method_in_brief": "as §4"}, "[20]": {"molecular_target": "Wee1-like protein kinase 2 (Homo sapiens) (UniProt P0C1S8)", "experiment": "Binding affinity to wild-type human partial length WEE2 (M204 to K492 residues) expressed in bacterial expression system assessed as remaining unbound target protein level at 1000 nM by Kinomescan method relative to control"}, "CDK2/Cyclin A2": {"molecular_target": "CDK2/Cyclin A2 (Homo sapiens, UniProt P24941)", "experiment": "Inhibition of recombinant full length His-tagged human CDK2/CyclinA expressed in baculovirus expression system"}, "CDK9/cyclin T1": {"molecular_target": "CDK9/cyclin T1 (Homo sapiens, UniProt P50750)", "experiment": "Inhibition of recombinant full length His-tagged human CDK9/CyclinT1 expressed in baculovirus expression system"}}}
{"smiles": "COCCN[C@H]1CC[C@H](Nc2cc(-c3csc(NCC4(C#N)CCOCC4)n3)c(Cl)cn2)CC1", "values": [{"measurement": "GI50 at 72 h", "setting": "[1]", "result": 1.1, "unit": "µM"}, {"measurement": "Cmax", "setting": "[2]", "result": 1470, "unit": "ng/mL"}, {"measurement": "MRT inf", "setting": "[3]", "result": 1.58, "unit": "h"}, {"measurement": "Activity", "setting": "[4]", "result": 99, "unit": "%"}, {"measurement": "Activity", "setting": "[5]", "result": 90, "unit": "%"}, {"measurement": "Activity", "setting": "[6]", "result": 91, "unit": "%"}, {"measurement": "Activity", "setting": "[7]", "result": 100, "unit": "%"}, {"measurement": "Activity", "setting": "[8]", "result": 76, "unit": "%"}, {"measurement": "Activity", "setting": "[9]", "result": 89, "unit": "%"}, {"measurement": "Activity", "setting": "[10]", "result": 9.9, "unit": "%"}, {"measurement": "Activity", "setting": "[11]", "result": 99, "unit": "%"}, {"measurement": "Activity", "setting": "[12]", "result": 89, "unit": "%"}, {"measurement": "Activity", "setting": "[13]", "result": 100, "unit": "%"}, {"measurement": "Activity", "setting": "[14]", "result": 83, "unit": "%"}, {"measurement": "Activity", "setting": "[15]", "result": 91, "unit": "%"}, {"measurement": "Activity", "setting": "[16]", "result": 53, "unit": "%"}, {"measurement": "Activity", "setting": "[17]", "result": 95, "unit": "%"}, {"measurement": "Activity", "setting": "[18]", "result": 15, "unit": "%"}, {"measurement": "Activity", "setting": "[19]", "result": 56, "unit": "%"}, {"measurement": "Activity", "setting": "[20]", "result": 100, "unit": "%"}, {"measurement": "IC50", "setting": "CDK2/Cyclin A2", "result": 2.86, "unit": "µM"}, {"measurement": "IC50", "setting": "CDK9/cyclin T1", "result": 0.001, "unit": "µM"}]}
